In the library only some 2% were active in any assay of this set; here they are far more common.
ASAP1 inh: ASAP1 ArfGAP inhibition | Q9ULH1 | ASAP1-stimulated ARF1 GTP hydrolysis, GDP FP detection | inhibition, % at 16.5 µM | 360,000 tested, 0.19% active | AID 624377; in the data active means inhibition above about 25%
ARFGAP1 inhibitor: rat ARFGAP1 inhibition. 360,000 tested, 0.26% active. inhibition, % at 16.5 µM. Arfgap1-stimulated ARF1 GTP hydrolysis, GDP FP detection. Q62848. AID 651572;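 active means inhibition above a per-plate limit, mean inhibition of low control wells plus 3 SD, cut at about 25% in these data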
Target sequence (Q62848 1-136 limits assumed): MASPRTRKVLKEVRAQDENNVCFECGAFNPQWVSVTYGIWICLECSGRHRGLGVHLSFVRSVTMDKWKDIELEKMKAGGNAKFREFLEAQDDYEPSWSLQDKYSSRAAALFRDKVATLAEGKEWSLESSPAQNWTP
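Material: rat Arfgap1 catalytic domain, aa 1-136; also added: human ARF1(Δ1-17)-GTP substrate; compound dosing: one concentration, 16.5 µM, DMSO 1.26%; incubation: GTP hydrolysis reaction 2 h at 25 °C; measured by: Tracer-displacement fluorescence polarization with EDTA stop, 620/688 nm; evaluation: % inhibition from polarization; repeats: one replicate per compound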
UHRF1 MBD2 ctr: human UHRF1 methylated DNA binding inhibitors; 370,000 tested, 0.75% active; UHRF1 binding to methylated oligo, TR-FRET; inhibition, % at 4.4 µM; Q96T88; in the data active means inhibition above about 21%;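 further: UHRF1 SRA domain binding a hemimethylated CpG hairpin DNA probe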
TCR-CD3 inh: blocks the human TCR-CD3 interaction; AID 651800; inhibition, % at 9.4 µM; TAMRA-labeled TCR probe fluorescence, biochemical; 360,000 tested, 0.37% active;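 further: recombinant mutant TCR 2C K166C tagged with TAMRA read by polarization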
MBD2 inh: MBD2-methylated oligo binding inhibition. inhibition, % at 4.4 µM. TR-FRET, MBD2 binding to methylated oligonucleotide. 370,000 tested, 0.31% active. AID 686964. Q9UBB5; in the data active means inhibition above about 13%
Target sequence (Q9UBB5 whole entry, looked up): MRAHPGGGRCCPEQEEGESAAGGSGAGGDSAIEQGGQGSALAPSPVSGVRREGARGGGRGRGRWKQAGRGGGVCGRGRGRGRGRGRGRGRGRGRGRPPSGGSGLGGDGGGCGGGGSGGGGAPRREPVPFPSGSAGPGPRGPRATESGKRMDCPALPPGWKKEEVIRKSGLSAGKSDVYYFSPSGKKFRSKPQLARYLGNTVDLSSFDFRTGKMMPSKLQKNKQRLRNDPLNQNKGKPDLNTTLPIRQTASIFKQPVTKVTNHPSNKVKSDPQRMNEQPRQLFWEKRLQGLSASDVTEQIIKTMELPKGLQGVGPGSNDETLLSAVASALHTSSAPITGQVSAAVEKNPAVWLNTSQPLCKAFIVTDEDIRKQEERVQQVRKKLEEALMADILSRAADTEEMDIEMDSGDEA
LEDGF integ inh: blocks HIV-1 LEDGF/p75-dependent DNA integration. TR-FRET IN-LEDGF/p75 DNA integration, Eu/Cy5. AID 743269. 370,000 tested, 0.64% active. inhibition, % at 3.7 µM;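 active means inhibition above the screen-wide mean plus 3 SD, cut at about 13% in these data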;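 further: signal is the Cy5 over europium emission ratio at 671 and 618 nm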
BSA probe FL: counter-screen for TCR-CD3 interaction inhibitors: BSA probe | shares compounds with TCR-CD3 inh | TAMRA-labeled BSA probe fluorescence counterscreen | inhibition, % at 9.4 µM | 1,200 tested, 10% active; in the data active means inhibition above about 23%
TCR-CD3 conf: TCR-CD3 interaction inhibition, confirmation; shares compounds with TCR-CD3 inh; TAMRA-labeled TCR probe fluorescence binding assay; inhibition, % at 9.4 µM; 1,200 tested, 48% active
Hits are given with their value; . = inactive; / = not tested or not shown; + = active, no number. Unless noted, no stated cut-off is given here; in the data, active means inhibition above about 19%; inactive means the rest.

SMILES | ASAP1 inh | ARFGAP1 inhibitor | UHRF1 MBD2 ctr | TCR-CD3 inh | MBD2 inh | LEDGF integ inh | BSA probe FL | TCR-CD3 conf
NS(=O)(=O)c1ccc(NC(=O)/C=C/c2cn(-c3ccccc3)nc2-c2cccc(Cl)c2)cc1 | . | . | . | 24.4 | . | . | . | 26.9
Cn1c(=O)c(C(=O)NNC(=O)c2ccccc2F)c(O)c2ccccc21 | . | . | . | 33.4 | . | . | . | 27.7
O=S1(=O)CC(N2CCCC2)CN1Cc1cn(Cc2ccc(F)cc2)nn1 (stereo not given) | . | . | . | . | . | . | / | /
O=C(NNS(=O)(=O)c1ccccc1[N+](=O)[O-])c1cc2ccccc2cc1O | . | . | . | 20 | . | . | . | .
S=c1[nH]nc(-c2n[nH]c3c2CCC3)n1/N=C/C=C/c1ccco1 | . | . | . | 27.3 | . | . | . | .
CC(=O)c1ccc(NC(=O)c2cc(Cl)nc3ccccc23)cc1 | . | . | . | 62.0 | . | . | . | .
Cc1nn(CC(=O)NC(=O)NC2CCCC(C)C2C)c(=O)c(C#N)c1C (stereo not given) | . | . | . | 23.6 | . | . | . | .
N#CCC(=O)Nc1ccc(C(=O)OC(C(=O)Nc2cc(C(F)(F)F)ccc2Cl)c2ccccc2)cc1 (stereo not given) | . | . | . | 46.6 | . | . | . | 33.9
CN(c1ccccc1)S(=O)(=O)c1ccc2c(c1)oc(=O)n2C | . | . | . | . | . | . | / | /
Nc1cccc2cc(S(=O)(=O)O)ccc12 | . | . | 47 | 27 | . | 39 | . | .
CC(=O)NC1C(Oc2ccccc2C)OC2COC(c3ccco3)OC2C1O (stereo not given) | . | . | . | . | . | . | / | /
COc1ccc(C(CNC(=O)c2ccc(S(=O)(=O)Nc3ccccc3OC)cc2)N2CCCC2)cc1 (stereo not given) | . | . | . | . | . | . | / | /
CCOC(=O)CSc1nnc(-c2cc(OC)c(OC)c(OC)c2)o1 | . | . | . | . | . | . | / | /
[O-][n+]1cccc2c(Br)cc(Br)c(O)c21 | . | . | . | . | . | . | / | /
N#CCCN(CCC#N)C(=O)C1c2ccccc2Oc2ccccc21 | . | . | . | 124 | . | . | . | .
COc1cc(OC)c(N(C)S(=O)(=O)c2cccc(C(=O)OCC(=O)c3c[nH]c4ccccc34)c2)cc1Cl | . | . | . | 38.4 | . | . | . | .
CCCCC1CCCOC(C(=O)NCCNCCO)(C(F)(F)F)C1 (stereo not given) | . | . | . | . | . | . | / | /
CC1(C)CC2=C(CO1)C(=S)NC(c1ccccc1)N2CC1CCCO1 (stereo not given) | . | . | . | . | . | . | / | /
O=C(CCC(=O)N1CCOc2ccccc21)Nc1ccccc1Br | . | . | . | . | . | . | / | /
Cc1n[nH]c(=S)n1/N=C/c1c(O)ccc2ccccc12 | . | . | . | 30 | . | . | . | .
Cc1cc(=O)oc2c(CN3CCC(C)CC3)c(O)c(Cl)cc12 | . | . | . | 25 | . | . | 33 | 35
COc1ccc(/C=C2\SC(=O)N(CC(=O)NNC(=O)c3ccccc3O)C2=O)cc1OC | . | . | . | 71 | . | . | . | 60
COc1ccccc1NS(=O)(=O)c1cccc(C(=O)N/N=C/c2cn(-c3ccccc3)nc2-c2ccccc2)c1 | . | . | . | 45.0 | . | . | . | 43.6
CCCn1c(NC(=O)c2ccc(F)cc2)nc2ccccc21 | . | . | . | . | . | . | / | /
O=C(Nc1ccncc1)C1CCN(S(=O)(=O)c2c(Cl)cccc2Cl)CC1 | . | . | . | . | . | . | / | /
SMILES | ASAP1 inh | ARFGAP1 inhibitor | UHRF1 MBD2 ctr | TCR-CD3 inh | MBD2 inh | LEDGF integ inh | BSA probe FL | TCR-CD3 conf
COc1ccccc1NC(=O)NNC(=O)c1cc2ccccc2cc1O | . | . | . | 19.3 | . | . | . | 22.8
Cc1cccc(NC(=O)NCc2ccc3c(c2)cc(C)n3C)c1 | . | . | . | 34.1 | . | . | . | .
O=C(C[C@H]1C[C@H]2c3cc(NS(=O)(=O)c4ccc(F)cc4)ccc3O[C@H]2[C@H](CO)O1)NCc1ccncc1 | . | . | . | . | . | . | / | /
O=C(NCC(O)c1ccc([N+](=O)[O-])cc1)C1=COCCO1 (stereo not given) | . | . | . | + | . | . | . | .
CCc1c(C)sc(NC(=O)OC)c1C(=O)N1CCCCC1 | . | . | . | 19.4 | . | . | . | .
CC(C)Cc1nnc(NC(=O)CCC(=O)NC2CCCCC2)s1 | . | . | . | 20.4 | . | . | . | .
CCN(CC)S(=O)(=O)c1cccc(C(=O)Nc2cc(C)nn2-c2ccccc2)c1 | . | . | . | . | . | . | / | /
O=C(CCN1C(=O)/C(=C\c2ccccc2)SC1=S)NNC(=O)c1ccccc1O | . | . | . | 40 | . | . | . | 36
COc1cc(/C=C2\C(=O)ON=C2c2ccc(Cl)cc2)ccc1O | . | . | . | . | . | . | / | /
Cc1ccc(C)c(CC(=O)N2CCCCC2c2cc(C(=O)Nc3ccc(F)c(Cl)c3)no2)c1 (stereo not given) | . | . | . | . | . | . | / | /
CN(C)c1ccccc1-c1cc(NC=O)c2ncc(-c3cccc(C(F)(F)F)c3)n2c1 | . | . | . | 37 | 42 | . | . | .
Cc1ccc(S(=O)(=O)C[C@@H]2OC[C@H](CO)N2S(=O)(=O)c2ccc(C)cc2)cc1 | . | . | . | . | . | . | / | /
Cc1cc(-c2ccccc2C(=O)O)on1 | . | . | . | . | . | . | / | /
CCOc1cccc(CNc2ccc(O)cc2)c1OCc1ccccc1Cl | . | . | . | 24 | . | . | . | .
O=C(CP(=O)(c1ccccc1)c1ccccc1)N/N=C/c1cc(Br)cc(Br)c1O | . | . | . | 50.2 | . | . | . | 51.2
O=C(NNC(=O)c1cccc2ccccc12)c1ccccc1O | . | . | . | 28.1 | . | . | . | .
CCCCNC(=O)Cn1cnc2sc(C)c(S(=O)(=O)N3CCN(c4ccccc4OC)CC3)c2c1=O | . | . | . | . | . | . | / | /
CCOC(=O)c1c(NC(=O)CC)sc(C(=O)NC2CCCC2)c1C | . | . | . | . | . | . | / | /
COc1ccccc1OCC(=O)N/N=C/c1c(O)ccc2ccccc12 | . | . | . | 19.6 | . | . | . | .
COC(=O)C1CN(Cc2cn(Cc3ccc(F)cc3)nn2)CCS(=O)(=O)N1Cc1ccc(F)cc1 (stereo not given) | / | / | . | / | . | . | / | /
CCN(c1ccccc1)S(=O)(=O)c1cc(NC(=O)CSc2n[nH]c(=O)[nH]c2=O)ccc1Cl | . | . | . | 65.8 | . | . | 23.1 | 55.7
C=CCN(c1ccccc1OC)S(=O)(=O)c1cccc(C(=O)OCC(=O)c2c[nH]c3ccccc23)c1 | . | . | . | 43.7 | . | . | . | .
Cc1nnsc1C(=O)N/N=C/c1ccccc1 | . | . | . | . | . | . | / | /
COc1cccc(CNC(=O)[C@H]2CCCN2C(=O)[C@H]2CCCN2)c1 | . | . | . | . | . | . | / | /
Oc1ccc(/C=N/Nc2ccnc3cc(Cl)ccc23)c(O)c1O | . | . | . | 20 | . | . | . | 22

High-throughput results: PubChem BioAssay, The Scripps Research Institute Molecular Screening Center
